The source made the active and inactive calls. The rule behind the calls is not given here.
What was measured:
[1] = target: Epidermal growth factor receptor (Homo sapiens) (UniProt P00533); assay: Inhibition of recombinant human EGFR (696 to end residues) at 1 uM using poly(Glu, Tyr) 4:1 as substrate incubated for 40 mins in presence of [gamma-33P]-ATP by scintillation counting method relative to control
Summary of the method: (§1)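 Kinase panel profiling at 1 μM performed by Eurofins KinaseProfiler; percent inhibition reported as mean of two independent experiments.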

[2] = Toxicity in NOD/SCID BALB/c mouse xenografted with human SiHa cells assessed as effect on blood parameter by measuring platelet content at 40 mg/kg, po administered once two days for 4 times by hematology analyzer; type: organism-based; settings: in vivo
[3] = target: Rhodopsin kinase GRK7 (Homo sapiens) (UniProt Q8WTQ7); assay: Inhibition of recombinant human full length GRK7 at 1 uM using casein as substrate incubated for 40 mins in presence of [gamma-33P]-ATP by scintillation counting method relative to control
Chain of Rhodopsin kinase GRK7 (Homo sapiens) (Q8WTQ7 whole entry): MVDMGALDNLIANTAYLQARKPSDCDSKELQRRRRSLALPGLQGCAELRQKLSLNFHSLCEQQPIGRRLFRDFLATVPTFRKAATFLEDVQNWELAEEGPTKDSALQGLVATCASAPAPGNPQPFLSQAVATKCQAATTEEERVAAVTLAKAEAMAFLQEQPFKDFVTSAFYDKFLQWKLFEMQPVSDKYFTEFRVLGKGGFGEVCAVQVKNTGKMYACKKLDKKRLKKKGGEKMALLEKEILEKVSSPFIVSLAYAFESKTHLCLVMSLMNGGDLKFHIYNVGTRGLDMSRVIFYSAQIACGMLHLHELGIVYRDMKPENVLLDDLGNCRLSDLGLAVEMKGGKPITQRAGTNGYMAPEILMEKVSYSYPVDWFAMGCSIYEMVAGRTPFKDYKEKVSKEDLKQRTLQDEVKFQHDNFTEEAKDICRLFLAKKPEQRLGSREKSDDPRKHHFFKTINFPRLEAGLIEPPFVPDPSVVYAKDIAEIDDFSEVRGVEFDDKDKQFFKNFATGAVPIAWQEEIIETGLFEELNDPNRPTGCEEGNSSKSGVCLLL

[4] = target: Ephrin type-A receptor 3 (Homo sapiens) (UniProt P29320); assay: Inhibition of recombinant human EPhA3 (578 to end residues) at 1 uM using poly(Glu, Tyr) 4:1 as substrate incubated for 40 mins in presence of [gamma-33P]-ATP by scintillation counting method relative to control
[5] = target: PI3K p110 beta/p85 alpha (Homo sapiens) (UniProt P27986+P42338); assay: Inhibition of recombinant human full length PI3K p110beta/p85alpha at 1 uM using phosphatidylinositol-4, 5-bisphosphate as substrate incubated for 40 mins in presence of [gamma-33P]-ATP by scintillation counting method relative to control; type: protein-complex assay
Chain of PI3K p110 beta/p85 alpha (Homo sapiens) (P27986 2-724 limits assumed): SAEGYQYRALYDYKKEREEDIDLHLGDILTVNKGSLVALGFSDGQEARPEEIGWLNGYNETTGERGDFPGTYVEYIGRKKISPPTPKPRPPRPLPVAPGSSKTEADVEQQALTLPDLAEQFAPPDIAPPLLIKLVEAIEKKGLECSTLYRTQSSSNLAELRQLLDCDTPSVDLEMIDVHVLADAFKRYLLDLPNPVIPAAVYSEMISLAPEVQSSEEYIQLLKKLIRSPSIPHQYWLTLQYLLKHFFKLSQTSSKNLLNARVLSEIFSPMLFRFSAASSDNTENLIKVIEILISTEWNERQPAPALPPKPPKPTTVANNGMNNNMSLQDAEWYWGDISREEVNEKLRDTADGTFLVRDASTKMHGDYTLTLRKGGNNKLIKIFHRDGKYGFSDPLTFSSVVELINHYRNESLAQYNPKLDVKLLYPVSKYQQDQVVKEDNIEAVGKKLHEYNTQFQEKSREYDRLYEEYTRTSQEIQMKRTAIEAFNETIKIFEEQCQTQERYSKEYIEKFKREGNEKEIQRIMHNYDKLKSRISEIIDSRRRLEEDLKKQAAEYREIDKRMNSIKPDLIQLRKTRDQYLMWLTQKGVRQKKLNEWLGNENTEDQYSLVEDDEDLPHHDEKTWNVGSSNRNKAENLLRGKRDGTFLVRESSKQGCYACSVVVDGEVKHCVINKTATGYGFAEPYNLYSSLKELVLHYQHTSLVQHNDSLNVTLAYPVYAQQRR
Chain of PI3K p110 beta/p85 alpha (Homo sapiens) (P42338 whole entry partner): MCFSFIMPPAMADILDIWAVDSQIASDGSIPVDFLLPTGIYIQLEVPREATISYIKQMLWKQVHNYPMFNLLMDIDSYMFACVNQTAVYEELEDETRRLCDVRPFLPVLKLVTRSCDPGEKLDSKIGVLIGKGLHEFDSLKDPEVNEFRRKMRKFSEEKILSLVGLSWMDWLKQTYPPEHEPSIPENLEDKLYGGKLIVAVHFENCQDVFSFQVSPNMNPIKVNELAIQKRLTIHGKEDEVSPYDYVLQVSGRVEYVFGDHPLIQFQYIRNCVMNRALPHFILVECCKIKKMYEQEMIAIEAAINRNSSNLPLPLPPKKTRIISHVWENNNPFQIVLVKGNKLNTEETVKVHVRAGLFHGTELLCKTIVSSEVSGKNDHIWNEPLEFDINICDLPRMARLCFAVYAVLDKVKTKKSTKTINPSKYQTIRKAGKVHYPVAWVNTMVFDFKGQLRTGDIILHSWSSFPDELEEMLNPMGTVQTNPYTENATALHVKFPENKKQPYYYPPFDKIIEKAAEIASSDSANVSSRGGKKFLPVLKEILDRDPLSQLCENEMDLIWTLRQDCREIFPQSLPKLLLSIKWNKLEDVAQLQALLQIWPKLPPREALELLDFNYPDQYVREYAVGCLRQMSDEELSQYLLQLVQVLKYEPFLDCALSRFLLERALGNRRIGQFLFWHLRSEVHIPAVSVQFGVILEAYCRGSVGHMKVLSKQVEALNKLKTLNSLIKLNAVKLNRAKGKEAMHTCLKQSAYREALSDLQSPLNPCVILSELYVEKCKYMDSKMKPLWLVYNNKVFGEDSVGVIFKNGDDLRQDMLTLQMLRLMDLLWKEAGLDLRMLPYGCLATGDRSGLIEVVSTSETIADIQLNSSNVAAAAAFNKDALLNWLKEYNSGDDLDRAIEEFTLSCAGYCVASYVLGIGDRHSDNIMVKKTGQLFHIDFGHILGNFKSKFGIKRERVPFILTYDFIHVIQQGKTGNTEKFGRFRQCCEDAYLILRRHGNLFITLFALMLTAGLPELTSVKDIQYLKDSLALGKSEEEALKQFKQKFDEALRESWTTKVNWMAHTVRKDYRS

[6] = target: Macrophage-stimulating protein receptor (Homo sapiens) (UniProt Q04912); assay: Inhibition of recombinant human RON (983 to end residues) at 1 uM using GGMEDIYFEFMGGKKK as substrate incubated for 40 mins in presence of [gamma-33P]-ATP by scintillation counting method relative to control
[7] = VRT (0 to t) in Sprague-Dawley rat at 10 mg/kg, iv by HPLC-MS analysis; type: ADME, organism-based; settings: in vivo
[8] = target: Tyrosine-protein kinase BTK (Homo sapiens) (UniProt Q06187); assay: Inhibition of recombinant full length human BTK at 1 uM using LSNLYHQGKFLQT as substrate incubated for 40 mins in presence of [gamma-33P]-ATP by scintillation counting method relative to control
Summary of the method: (§2)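 Tested at a single 1 uM in an outsourced commercial kinase-profiling panel, read as percent inhibition. Each value is the mean of two independent experiments.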

[9] = target: Tyrosine-protein kinase ZAP-70 (Homo sapiens) (UniProt P43403); assay: Inhibition of recombinant human full length ZAP70 at 1 uM using poly(Glu, Tyr) 4:1 as substrate incubated for 40 mins in presence of [gamma-33P]-ATP by scintillation counting method relative to control
[10] = AUC (0 to infinity) in Sprague-Dawley rat at 10 mg/kg, iv by HPLC-MS analysis; type: ADME, organism-based; set-up: dose 10 mg/kg, route intravenous, time infinity; settings: in vivo
Summary of the method: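 Rats fitted with jugular vein catheters for serial blood sampling. Compound dissolved in saline with 5% (v/v) DMSO and given as a single 10 mg/kg dose iv or po after an overnight fast, n = 5 per group. Plasma isolated at once and measured by HPLC with tandem MS detection. Parameters derived by noncompartmental fitting.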

MDA-MB-231 [11] = assay: Induction of apoptosis in human MDA-MB-231 cells assessed as increase in late apoptotic cells at 20 to 40 nM incubated for 48 hrs by annexin V FITC and propidium iodide staining based flow cytometry; type: functional, cell-based
Summary of the method: (§3)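 Annexin V-FITC/PI double staining with flow-cytometric readout. MDA-MB-231, T-47D, SiHa and HeLa cells were treated with graded concentrations for 48 h. MDA-MB-231 and T-47D were grown in DMEM and SiHa in 1640 medium, each with 10% FBS and 1% penicillin/streptomycin at 37°C under 5% CO2. Early- and late-stage apoptotic fractions were scored.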

[12] = target: Serine/threonine-protein kinase PLK2 (Homo sapiens) (UniProt Q9NYY3); assay: Inhibition of recombinant human SNK (65 to 409 residues) at 1 uM using casein as substrate incubated for 40 mins in presence of [gamma-33P]-ATP by scintillation counting method relative to control
Chain of Serine/threonine-protein kinase PLK2 (Homo sapiens) (Q9NYY3 whole entry, looked up, the tested form may be a part): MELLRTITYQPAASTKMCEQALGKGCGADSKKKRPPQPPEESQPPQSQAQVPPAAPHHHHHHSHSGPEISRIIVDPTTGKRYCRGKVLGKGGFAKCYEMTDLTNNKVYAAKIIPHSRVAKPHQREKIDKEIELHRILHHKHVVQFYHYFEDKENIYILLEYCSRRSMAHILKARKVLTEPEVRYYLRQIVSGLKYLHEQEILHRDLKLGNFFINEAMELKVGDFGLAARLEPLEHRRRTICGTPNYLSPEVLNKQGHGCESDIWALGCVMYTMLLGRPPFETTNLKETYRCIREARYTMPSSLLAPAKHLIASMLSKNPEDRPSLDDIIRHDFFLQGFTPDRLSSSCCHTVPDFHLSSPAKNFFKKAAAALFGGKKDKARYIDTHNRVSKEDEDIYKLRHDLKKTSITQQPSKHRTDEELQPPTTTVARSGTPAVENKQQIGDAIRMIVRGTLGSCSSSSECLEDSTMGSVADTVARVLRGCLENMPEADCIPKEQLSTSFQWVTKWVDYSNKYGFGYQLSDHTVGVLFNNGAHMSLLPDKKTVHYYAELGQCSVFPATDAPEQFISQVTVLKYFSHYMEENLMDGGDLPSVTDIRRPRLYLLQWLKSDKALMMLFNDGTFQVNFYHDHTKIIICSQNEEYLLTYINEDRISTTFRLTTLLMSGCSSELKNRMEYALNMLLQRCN

[13] = target: Serine/threonine-protein kinase PAK 3 (Homo sapiens) (UniProt O75914); assay: Inhibition of recombinant human full length PAK3 at 1 uM using RRRLSFAEPG as substrate incubated for 40 mins in presence of [gamma-33P]-ATP by scintillation counting method relative to control; summary of the method: as §2
[14] = target: Serine/threonine-protein kinase PRP4 homolog (Homo sapiens) (UniProt Q13523); assay: Inhibition of recombinant human PRP4 (663 to end residues) at 1 uM using casein as substrate incubated for 40 mins in presence of [gamma-33P]-ATP by scintillation counting method relative to control
Chain of Serine/threonine-protein kinase PRP4 homolog (Homo sapiens) (Q13523 whole entry): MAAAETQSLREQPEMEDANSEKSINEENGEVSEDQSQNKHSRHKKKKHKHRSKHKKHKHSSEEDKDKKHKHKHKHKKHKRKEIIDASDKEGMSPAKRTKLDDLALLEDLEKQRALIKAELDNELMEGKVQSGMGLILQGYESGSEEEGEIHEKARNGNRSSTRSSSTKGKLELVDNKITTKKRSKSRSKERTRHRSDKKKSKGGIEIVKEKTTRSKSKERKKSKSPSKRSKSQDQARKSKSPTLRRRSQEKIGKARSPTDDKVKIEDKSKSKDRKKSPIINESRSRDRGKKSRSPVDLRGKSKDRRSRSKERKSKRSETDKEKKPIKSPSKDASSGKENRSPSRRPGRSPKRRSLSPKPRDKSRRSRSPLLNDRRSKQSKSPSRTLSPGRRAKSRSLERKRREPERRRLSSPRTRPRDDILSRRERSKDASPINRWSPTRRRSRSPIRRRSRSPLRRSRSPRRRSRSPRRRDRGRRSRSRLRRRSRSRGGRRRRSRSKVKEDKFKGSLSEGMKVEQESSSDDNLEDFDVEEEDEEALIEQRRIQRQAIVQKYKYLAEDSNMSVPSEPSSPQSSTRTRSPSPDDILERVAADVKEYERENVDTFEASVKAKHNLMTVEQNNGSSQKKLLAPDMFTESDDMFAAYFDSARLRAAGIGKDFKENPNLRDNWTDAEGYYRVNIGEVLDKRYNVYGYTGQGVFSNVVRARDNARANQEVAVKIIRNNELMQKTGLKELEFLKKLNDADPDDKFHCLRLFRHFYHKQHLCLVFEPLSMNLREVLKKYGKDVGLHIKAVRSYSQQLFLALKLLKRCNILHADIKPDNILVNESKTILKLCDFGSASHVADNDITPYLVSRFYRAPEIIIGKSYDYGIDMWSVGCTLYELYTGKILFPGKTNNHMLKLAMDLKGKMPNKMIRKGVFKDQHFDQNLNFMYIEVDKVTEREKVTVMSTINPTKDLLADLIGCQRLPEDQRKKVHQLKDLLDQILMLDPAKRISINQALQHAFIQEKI

[15] = target: Serine/threonine-protein kinase SBK1 (Homo sapiens) (UniProt Q52WX2); assay: Inhibition of recombinant human full length SBK1 at 1 uM using KKLRRTLSVA as substrate incubated for 40 mins in presence of [gamma-33P]-ATP by scintillation counting method relative to control
Chain of Serine/threonine-protein kinase SBK1 (Homo sapiens) (Q52WX2 whole entry): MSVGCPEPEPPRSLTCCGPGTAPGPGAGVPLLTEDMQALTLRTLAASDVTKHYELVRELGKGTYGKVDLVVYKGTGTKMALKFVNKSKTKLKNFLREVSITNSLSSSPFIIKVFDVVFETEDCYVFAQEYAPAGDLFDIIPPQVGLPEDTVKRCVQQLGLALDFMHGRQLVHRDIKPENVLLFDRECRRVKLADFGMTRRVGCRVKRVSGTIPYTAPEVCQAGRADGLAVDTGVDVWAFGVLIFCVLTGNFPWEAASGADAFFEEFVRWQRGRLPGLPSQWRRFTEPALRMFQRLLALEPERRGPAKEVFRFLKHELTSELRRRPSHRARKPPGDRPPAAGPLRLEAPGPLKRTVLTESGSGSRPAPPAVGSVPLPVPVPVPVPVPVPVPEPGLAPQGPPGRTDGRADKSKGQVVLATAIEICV

MDA-MB-231 [16] = assay: Induction of apoptosis in human MDA-MB-231 cells assessed as decrease in Rb phosphorylation incubated for 48 hrs by Western blot analysis; type: functional, cell-based
Summary of the method: (§4)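 Cells were treated for 48 h, washed three times with PBS, and lysed in RIPA buffer. Immunoblots used anti-Rb, anti-phospho-Rb, anti-Ki67 and anti-Bcl-2 (each 1:1000), with β-actin as loading control.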

[17] = Tmax in Sprague-Dawley rat at 10 mg/kg, iv by HPLC-MS analysis; type: ADME, organism-based; settings: in vivo
[18] = target: Aurora kinase A (Homo sapiens) (UniProt O14965); assay: Inhibition of recombinant full length human Aurora A at 1 uM using LRRASLG as substrate incubated for 40 mins in presence of [gamma-33P]-ATP by scintillation counting method relative to control; summary of the method: as §1
Chain of Aurora kinase A (Homo sapiens) (O14965 whole entry): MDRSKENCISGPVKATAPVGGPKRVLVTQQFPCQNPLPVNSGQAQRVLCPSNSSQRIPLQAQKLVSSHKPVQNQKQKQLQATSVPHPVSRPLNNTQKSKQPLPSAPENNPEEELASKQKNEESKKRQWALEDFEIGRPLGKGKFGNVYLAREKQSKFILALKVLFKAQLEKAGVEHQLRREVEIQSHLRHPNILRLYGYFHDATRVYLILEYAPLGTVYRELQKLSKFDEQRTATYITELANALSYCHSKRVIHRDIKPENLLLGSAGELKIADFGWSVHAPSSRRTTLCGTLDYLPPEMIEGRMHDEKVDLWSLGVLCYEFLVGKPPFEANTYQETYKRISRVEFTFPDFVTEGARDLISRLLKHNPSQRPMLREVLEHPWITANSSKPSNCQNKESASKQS

[19] = target: Glycogen synthase kinase-3 alpha (Homo sapiens) (UniProt P49840); assay: Inhibition of recombinant human GSK3alpha (2 to end residues) at 1 uM using YRRAAVPPSPSLSRHSSPHQS(p) EDEEE as substrate incubated for 40 mins in presence of [gamma-33P]-ATP by scintillation counting method relative to control; summary of the method: as §2
[20] = target: Serine/threonine-protein kinase WNK3 (Homo sapiens) (UniProt Q9BYP7); assay: Inhibition of recombinant human WNK3 (1 to 434 residues) at 1 uM using myelin basic protein as substrate incubated for 40 mins in presence of [gamma-33P]-ATP by scintillation counting method relative to control
SiHa = assay: Induction of apoptosis in human SiHa cells assessed as increase in early apoptotic cells at 20 to 40 nM incubated for 48 hrs by annexin V FITC and propidium iodide staining based flow cytometry; type: functional, cell-based; summary of the method: as §3
MDA-MB-231 [21] = assay: Induction of apoptosis in human MDA-MB-231 cells assessed as decrease in Bcl2 expression at 40 nM incubated for 48 hrs by Western blot analysis; type: functional, cell-based; summary of the method: as §4

SMILES: Cc1ccc(NC(=O)C2(C(=O)Nc3ccc(Nc4ncc(F)c(-c5cc(F)c6nc(C)n(C(C)C)c6c5)n4)cc3)CC2)cc1
- inhibition [1]: 28%
- Activity [2]: Non-Toxic
- inhibition [3]: 8%
- inhibition [4]: 23%
- inhibition [5]: 12%
- inhibition [6]: 54%
- VRT(t) [7]: 2 h
- inhibition [8]: 0%
- inhibition [9]: 11%
- AUC(0-inf) [10]: 11000 ng·h/mL
- Activity (MDA-MB-231 [11]): Active
- inhibition [12]: 47%
- inhibition [13]: 0%
- inhibition [14]: 48%
- inhibition [15]: 13%
- Activity (MDA-MB-231 [16]): Dose-dependent effect
- Tmax [17]: 5 min
- inhibition [18]: 79%
- inhibition [19]: 0%
- inhibition [20]: 17%
- Activity (SiHa): Active

SMILES: COc1cc2nccc(Oc3ccc(NC(=O)C4(C(=O)Nc5ccc(F)cc5)CC4)cc3)c2cc1OC [CABOZANTINIB]
- Activity (MDA-MB-231 [21]): Active

— ChEMBL document CHEMBL4406821, “Novel dual inhibitors targeting CDK4 and VEGFR2 synergistically suppressed cancer progression and angiogenesis” (Eur J Med Chem, 2019)
